From ChEMBL document CHEMBL5653631, “A Potent and Selective ULK1 Inhibitor Suppresses Autophagy and Sensitizes Cancer Cells to Nutrient Stress” (iScience, 2018)

Assays:
[1] = biological target: Serine/threonine-protein kinase tousled-like 2 (Homo sapiens) (UniProt Q86UE8); test: Inhibition of human recombinant TLK2 at 500 nM related to control ULK1
[2] = biological target: Calcium/calmodulin-dependent protein kinase kinase 1 (Homo sapiens) (UniProt Q8N5S9); test: Inhibition of human recombinant CaMKK1 at 500 nM in presence of ATP by radiometric assay relative to control
Calcium/calmodulin-dependent protein kinase kinase 1 (Homo sapiens), sequence (Q8N5S9 whole entry, looked up): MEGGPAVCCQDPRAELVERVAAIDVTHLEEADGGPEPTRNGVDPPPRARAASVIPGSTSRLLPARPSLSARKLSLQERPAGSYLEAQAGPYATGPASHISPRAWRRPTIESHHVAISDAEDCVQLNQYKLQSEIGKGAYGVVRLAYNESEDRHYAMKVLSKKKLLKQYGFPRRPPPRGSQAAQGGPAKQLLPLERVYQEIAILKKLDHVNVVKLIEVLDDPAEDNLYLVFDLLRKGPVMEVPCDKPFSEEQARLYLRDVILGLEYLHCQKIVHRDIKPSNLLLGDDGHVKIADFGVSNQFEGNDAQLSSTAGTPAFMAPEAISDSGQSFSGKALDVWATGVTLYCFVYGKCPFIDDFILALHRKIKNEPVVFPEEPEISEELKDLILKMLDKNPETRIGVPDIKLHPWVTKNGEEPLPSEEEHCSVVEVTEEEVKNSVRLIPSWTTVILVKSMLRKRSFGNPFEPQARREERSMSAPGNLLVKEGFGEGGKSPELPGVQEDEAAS

[3] = biological target: Serine/threonine-protein kinase Chk2 (Homo sapiens) (UniProt O96017); test: Inhibition of human recombinant CHK2 at 500 nM in presence of ATP by radiometric assay relative to control
Serine/threonine-protein kinase Chk2 (Homo sapiens), sequence (O96017 whole entry): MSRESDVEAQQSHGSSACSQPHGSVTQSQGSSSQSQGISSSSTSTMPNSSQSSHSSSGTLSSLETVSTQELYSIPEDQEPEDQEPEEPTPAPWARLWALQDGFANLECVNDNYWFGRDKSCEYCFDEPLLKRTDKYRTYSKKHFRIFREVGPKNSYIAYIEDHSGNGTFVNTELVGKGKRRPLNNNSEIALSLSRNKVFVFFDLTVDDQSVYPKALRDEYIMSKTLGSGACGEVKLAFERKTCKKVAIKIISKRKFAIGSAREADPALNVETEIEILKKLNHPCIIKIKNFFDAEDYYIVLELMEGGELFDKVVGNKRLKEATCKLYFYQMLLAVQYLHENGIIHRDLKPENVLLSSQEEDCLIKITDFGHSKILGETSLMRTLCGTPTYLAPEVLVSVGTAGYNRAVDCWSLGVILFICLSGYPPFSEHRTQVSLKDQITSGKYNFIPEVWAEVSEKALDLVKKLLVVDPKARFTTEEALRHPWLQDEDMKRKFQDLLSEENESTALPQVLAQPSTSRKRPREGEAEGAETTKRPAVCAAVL

[4] = biological target: Tyrosine-protein kinase SYK (Homo sapiens) (UniProt P43405); test: Inhibition of human recombinant SYK at 15 nM related to control ULK1
[5] = biological target: Ribosomal protein S6 kinase alpha-3 (Homo sapiens) (UniProt P51812); test: Inhibition of human recombinant RSK2 at 15 nM related to control ULK1
[6] = biological target: Platelet-derived growth factor receptor alpha (Homo sapiens) (UniProt P16234); test: Inhibition of human recombinant PDGFRa at 15 nM related to control ULK1
Platelet-derived growth factor receptor alpha (Homo sapiens), sequence (P16234 whole entry): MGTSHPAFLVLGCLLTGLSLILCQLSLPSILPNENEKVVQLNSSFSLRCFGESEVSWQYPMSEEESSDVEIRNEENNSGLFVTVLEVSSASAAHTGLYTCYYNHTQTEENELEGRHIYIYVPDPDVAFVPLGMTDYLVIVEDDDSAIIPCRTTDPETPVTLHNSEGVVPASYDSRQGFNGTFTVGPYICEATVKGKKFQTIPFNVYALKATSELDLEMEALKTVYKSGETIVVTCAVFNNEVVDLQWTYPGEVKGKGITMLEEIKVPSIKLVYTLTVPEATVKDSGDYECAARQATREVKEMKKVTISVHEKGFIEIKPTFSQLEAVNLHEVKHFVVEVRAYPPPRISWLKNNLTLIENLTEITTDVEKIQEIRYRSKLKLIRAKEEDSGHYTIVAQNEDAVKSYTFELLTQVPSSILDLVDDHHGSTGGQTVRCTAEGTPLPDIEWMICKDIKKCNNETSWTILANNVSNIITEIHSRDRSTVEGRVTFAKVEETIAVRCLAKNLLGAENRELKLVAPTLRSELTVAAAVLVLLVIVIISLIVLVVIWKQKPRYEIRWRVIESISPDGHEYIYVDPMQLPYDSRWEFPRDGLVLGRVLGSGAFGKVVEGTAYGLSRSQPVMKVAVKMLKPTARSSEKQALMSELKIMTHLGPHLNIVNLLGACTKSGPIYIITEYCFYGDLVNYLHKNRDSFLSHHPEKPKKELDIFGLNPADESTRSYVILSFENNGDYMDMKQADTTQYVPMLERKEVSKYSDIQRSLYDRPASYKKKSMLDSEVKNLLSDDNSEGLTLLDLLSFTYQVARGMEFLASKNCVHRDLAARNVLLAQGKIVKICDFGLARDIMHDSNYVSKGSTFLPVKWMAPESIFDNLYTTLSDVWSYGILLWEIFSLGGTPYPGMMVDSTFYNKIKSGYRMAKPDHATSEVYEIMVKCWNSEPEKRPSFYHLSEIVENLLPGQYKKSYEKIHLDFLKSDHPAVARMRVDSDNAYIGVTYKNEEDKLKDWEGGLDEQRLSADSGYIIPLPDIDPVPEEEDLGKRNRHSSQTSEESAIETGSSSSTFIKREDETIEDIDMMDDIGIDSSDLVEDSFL

[7] = biological target: T1, Serine/threonine-protein kinase BRSK1 (Homo sapiens) (UniProt Q8TDC3); test: Inhibition of human recombinant BRSK1 at 15 nM in presence of ATP by radiometric assay relative to control
T1 sequence (whole entry): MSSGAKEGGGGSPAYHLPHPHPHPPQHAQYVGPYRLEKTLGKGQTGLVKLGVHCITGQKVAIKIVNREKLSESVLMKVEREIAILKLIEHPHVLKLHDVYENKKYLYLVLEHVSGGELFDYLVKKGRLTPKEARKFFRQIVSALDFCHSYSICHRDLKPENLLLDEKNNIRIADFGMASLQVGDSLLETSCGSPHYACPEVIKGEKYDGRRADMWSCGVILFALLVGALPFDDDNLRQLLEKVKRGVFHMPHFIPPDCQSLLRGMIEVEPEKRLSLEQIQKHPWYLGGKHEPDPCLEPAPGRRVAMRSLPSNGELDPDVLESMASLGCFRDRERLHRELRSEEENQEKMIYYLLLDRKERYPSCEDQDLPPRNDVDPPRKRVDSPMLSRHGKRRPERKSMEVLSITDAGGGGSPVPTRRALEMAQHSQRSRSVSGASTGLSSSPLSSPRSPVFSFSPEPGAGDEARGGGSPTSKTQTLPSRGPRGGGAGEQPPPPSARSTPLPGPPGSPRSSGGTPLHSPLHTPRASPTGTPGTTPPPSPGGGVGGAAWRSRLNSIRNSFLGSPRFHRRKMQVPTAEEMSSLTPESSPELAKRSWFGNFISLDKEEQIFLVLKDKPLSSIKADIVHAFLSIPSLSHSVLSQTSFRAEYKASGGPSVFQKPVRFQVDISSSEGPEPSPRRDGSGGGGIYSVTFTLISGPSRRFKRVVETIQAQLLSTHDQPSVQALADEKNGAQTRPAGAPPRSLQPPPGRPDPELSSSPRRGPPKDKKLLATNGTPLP
Method in brief: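 Part of a radiometric in vitro activity panel of 327 recombinant human kinases. Each kinase was tested in duplicate at one inhibitor concentration. Activity remaining was expressed as a percentage of the vehicle control, and percent inhibition was taken as 100 minus that value.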

[8] = biological target: eIF-2-alpha kinase GCN2 (Homo sapiens) (UniProt Q9P2K8); test: Inhibition of human recombinant GCN2 at 15 nM related to control ULK1
[9] = biological target: cAMP-dependent protein kinase catalytic subunit beta (Homo sapiens) (UniProt P22694); test: Inhibition of human recombinant PKACbeta at 40 nM related to control ULK1
[10] = biological target: Protein kinase C delta type (Homo sapiens) (UniProt Q05655); test: Inhibition of human recombinant PKCd at 40 nM related to control ULK1
Protein kinase C delta type (Homo sapiens), sequence (Q05655 whole entry, looked up): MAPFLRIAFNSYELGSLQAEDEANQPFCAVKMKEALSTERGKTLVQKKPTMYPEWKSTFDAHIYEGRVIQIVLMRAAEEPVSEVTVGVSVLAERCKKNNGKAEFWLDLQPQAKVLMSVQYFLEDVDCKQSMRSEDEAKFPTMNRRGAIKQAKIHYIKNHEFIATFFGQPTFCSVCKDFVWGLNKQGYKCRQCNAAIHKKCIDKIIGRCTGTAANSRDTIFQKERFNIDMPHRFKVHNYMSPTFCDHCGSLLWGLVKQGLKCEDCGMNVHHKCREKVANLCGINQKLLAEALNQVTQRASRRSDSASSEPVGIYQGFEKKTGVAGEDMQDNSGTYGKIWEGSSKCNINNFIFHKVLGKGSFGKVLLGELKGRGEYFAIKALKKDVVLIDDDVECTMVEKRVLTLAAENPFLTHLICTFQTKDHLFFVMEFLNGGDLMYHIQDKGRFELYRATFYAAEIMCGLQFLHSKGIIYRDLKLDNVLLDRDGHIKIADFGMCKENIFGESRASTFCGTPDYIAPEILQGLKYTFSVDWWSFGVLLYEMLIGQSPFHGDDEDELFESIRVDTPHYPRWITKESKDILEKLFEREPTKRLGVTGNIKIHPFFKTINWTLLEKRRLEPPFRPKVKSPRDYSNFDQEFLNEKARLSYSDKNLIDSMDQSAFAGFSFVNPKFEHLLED

[11] = biological target: Ephrin type-A receptor 5 (Homo sapiens) (UniProt P54756); test: Inhibition of human recombinant EphA5 at 40 nM related to control ULK1
Ephrin type-A receptor 5 (Homo sapiens), sequence (P54756 whole entry): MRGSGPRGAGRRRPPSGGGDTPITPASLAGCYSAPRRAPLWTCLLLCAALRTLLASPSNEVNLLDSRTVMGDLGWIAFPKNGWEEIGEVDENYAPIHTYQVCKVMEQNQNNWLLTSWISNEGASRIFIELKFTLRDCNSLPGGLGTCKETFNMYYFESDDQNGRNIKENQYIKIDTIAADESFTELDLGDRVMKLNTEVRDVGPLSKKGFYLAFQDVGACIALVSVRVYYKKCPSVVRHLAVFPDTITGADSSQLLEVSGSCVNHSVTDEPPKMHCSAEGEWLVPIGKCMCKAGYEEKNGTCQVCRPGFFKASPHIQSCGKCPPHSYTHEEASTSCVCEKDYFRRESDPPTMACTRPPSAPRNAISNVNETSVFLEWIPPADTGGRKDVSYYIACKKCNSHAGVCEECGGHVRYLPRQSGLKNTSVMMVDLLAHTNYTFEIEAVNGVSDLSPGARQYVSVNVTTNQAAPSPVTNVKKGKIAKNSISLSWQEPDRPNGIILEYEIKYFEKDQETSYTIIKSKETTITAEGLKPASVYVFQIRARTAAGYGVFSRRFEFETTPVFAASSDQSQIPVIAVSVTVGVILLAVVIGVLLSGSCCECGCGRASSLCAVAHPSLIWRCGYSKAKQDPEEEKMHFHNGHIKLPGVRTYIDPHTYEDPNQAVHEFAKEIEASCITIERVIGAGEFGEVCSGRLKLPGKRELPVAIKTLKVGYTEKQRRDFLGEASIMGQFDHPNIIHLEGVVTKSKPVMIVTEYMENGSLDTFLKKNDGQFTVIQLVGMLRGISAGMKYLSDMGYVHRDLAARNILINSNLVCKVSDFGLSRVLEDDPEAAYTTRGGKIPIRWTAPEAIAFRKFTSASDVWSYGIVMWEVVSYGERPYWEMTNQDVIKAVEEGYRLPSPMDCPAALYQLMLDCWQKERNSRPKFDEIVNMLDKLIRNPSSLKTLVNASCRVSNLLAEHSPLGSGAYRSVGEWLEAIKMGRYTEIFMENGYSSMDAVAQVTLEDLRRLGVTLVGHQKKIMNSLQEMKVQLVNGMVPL

[12] = biological target: Calcium/calmodulin-dependent protein kinase type 1D (Homo sapiens) (UniProt Q8IU85); test: Inhibition of human recombinant CaMK1d at 40 nM in presence of ATP by radiometric assay relative to control
Calcium/calmodulin-dependent protein kinase type 1D (Homo sapiens), sequence (Q8IU85 whole entry, looked up): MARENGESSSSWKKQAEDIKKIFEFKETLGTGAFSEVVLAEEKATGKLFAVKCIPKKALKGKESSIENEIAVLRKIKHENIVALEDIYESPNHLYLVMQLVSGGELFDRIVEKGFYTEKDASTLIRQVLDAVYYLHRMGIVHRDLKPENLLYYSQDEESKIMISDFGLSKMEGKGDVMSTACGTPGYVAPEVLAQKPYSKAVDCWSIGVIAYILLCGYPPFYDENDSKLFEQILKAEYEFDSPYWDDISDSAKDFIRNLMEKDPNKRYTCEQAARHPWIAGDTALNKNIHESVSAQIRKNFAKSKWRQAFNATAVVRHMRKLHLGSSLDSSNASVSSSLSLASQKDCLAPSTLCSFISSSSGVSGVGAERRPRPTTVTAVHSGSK

[13] = biological target: T2, Serine/threonine-protein kinase Nek1 (Homo sapiens) (UniProt Q96PY6); test: Inhibition of human recombinant NEK1 at 40 nM related to control ULK1
T2 sequence (whole entry): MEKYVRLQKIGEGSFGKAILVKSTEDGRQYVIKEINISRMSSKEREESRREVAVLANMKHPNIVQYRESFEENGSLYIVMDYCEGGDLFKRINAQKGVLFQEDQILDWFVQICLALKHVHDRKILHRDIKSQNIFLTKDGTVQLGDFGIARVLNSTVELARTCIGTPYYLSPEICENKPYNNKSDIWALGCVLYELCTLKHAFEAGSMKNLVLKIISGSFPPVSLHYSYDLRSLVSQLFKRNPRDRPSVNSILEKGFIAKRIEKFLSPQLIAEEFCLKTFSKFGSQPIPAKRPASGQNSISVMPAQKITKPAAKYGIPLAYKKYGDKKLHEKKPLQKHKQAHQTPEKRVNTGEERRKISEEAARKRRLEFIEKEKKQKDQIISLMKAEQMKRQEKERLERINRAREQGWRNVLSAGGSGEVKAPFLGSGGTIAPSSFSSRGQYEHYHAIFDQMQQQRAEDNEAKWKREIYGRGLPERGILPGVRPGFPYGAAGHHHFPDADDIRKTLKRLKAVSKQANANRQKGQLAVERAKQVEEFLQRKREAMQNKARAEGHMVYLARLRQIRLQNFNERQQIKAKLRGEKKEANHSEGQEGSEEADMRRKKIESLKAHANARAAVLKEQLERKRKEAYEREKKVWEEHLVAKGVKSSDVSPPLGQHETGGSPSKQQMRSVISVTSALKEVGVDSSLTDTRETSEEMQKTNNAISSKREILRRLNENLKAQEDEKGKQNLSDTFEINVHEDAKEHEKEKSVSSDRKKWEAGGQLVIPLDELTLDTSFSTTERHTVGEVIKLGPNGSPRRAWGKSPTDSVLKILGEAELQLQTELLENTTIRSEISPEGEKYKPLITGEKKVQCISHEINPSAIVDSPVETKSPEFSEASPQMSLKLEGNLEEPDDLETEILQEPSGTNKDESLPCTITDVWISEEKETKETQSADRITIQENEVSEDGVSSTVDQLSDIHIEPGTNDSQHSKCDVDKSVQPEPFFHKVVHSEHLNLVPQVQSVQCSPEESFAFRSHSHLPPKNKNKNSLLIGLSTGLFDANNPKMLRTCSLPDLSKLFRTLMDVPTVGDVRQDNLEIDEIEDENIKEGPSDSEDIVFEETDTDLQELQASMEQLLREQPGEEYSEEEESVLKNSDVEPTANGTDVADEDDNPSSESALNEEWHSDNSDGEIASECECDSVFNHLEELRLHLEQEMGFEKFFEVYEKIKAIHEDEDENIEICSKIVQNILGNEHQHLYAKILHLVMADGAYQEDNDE

Serine/threonine-protein kinase tousled-like 2 (Homo sapiens), sequence (Q86UE8 whole entry, looked up): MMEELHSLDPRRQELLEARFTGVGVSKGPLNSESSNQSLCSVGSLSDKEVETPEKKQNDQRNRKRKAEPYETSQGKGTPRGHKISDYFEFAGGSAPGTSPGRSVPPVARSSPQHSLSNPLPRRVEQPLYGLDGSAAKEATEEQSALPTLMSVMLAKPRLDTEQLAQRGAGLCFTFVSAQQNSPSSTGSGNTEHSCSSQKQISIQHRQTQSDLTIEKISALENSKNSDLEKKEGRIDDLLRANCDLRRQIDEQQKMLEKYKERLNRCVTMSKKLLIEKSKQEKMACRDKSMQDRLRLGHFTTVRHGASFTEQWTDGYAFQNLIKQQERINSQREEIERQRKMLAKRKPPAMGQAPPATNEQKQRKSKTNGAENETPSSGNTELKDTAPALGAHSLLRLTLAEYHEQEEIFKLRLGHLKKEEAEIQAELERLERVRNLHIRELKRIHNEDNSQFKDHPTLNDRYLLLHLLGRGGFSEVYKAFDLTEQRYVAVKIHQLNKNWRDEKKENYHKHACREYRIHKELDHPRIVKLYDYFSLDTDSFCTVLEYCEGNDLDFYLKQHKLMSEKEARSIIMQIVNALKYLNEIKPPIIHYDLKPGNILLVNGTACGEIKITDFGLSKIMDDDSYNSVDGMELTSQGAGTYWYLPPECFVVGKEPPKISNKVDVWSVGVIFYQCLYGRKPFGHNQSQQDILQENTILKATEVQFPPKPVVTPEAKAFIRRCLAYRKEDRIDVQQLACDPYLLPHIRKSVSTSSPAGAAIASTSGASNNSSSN

CNC(=O)c1ccccc1Oc1nc(Nc2cc(OC)c(OC)c(OC)c2)ncc1Br
fold change (FC) [1]: 0
inhibition [2]: 8%
inhibition [3]: 0%

CC(C)[C@H](NC(=O)c1cc(-c2cnn3cc(-c4ccc(OCCN5CCCCC5)cc4)cnc23)cs1)C(F)(F)F
fold change (FC) [4]: 0
fold change (FC) [5]: 0
fold change (FC) [6]: 0.06
inhibition [7]: 13%
fold change (FC) [8]: 0.09

O=C(N[C@@H](C1CC1)C(F)(F)F)c1cc(-c2cnn3cc(-c4ccc(F)cc4)cnc23)cs1
fold change (FC) [9]: 0
fold change (FC) [10]: 0.04
fold change (FC) [11]: 0
inhibition [12]: 0%
fold change (FC) [13]: 0
